Screening results from PubChem BioAssay.
CHO parental Ca: ATP-evoked calcium signal inhibitors, parental CHO, primary screen, counter-screen for OX1R antagonist project, cell-based, fluorescence, Fluo-8 calcium dye. parental CHO-K1, ATP-induced calcium, Fluo-8 fluorescence. inhibition, % at 5.6 µM. 0.63% of 330,000 active. AID 463079, 2010;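 active = inhibition above that plate's mean sample inhibition plus 3 SD, cut at about 26% in these data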;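 note: 0% = ATP-challenged DMSO wells and 100% = DMSO wells without ATP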
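Measured by: calcium-sensitive Fluo-8 fluorescence / Test system: CHO parental line / Controls: ATP-challenged DMSO wells low, unchallenged DMSO wells high / Measure: % inhibition / Compound: single nominal dose of 5.6 µM per compound / Replicates: single well per compound, no replicates / Reagent: ATP as calcium-mobilizing challenge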
GPR7 antag: GPR7 receptor antagonists, primary screen, cell-based, fluorescence, single concentration | Neuropeptides B/W receptor type 1 (Homo sapiens), P48145 | GPR7-expressing cells, fluorescence antagonist assay | inhibition, % at 4.4 µM | 1.1% of 290,000 active | AID 1861, 2009; in the data active = inhibition above about 16%, passing the limit was not always enough;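 note: cells stimulated with the agonist NPW; 0% = agonist with vehicle and 100% = vehicle without agonist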
Target sequence (P48145 whole entry, looked up): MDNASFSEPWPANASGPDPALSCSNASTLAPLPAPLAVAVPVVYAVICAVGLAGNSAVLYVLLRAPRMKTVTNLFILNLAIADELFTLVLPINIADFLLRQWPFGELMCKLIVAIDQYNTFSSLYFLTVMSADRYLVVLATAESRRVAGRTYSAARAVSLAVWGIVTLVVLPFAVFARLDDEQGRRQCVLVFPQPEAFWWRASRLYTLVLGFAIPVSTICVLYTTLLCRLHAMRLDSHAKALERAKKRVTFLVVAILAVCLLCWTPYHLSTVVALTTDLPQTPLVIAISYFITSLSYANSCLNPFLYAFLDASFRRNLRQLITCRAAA
OX1R antag-1: OX1R (HCRTR1) antagonists, primary screen, fluorescence, CHO/OX1R cells, Fluo-8 calcium, orexin A; Orexin/Hypocretin receptor type 1 (Homo sapiens), O43613; Fluo-8 calcium fluorescence; inhibition, % at 5 µM; 0.43% of 330,000 active; AID 434989, 2010;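 active = inhibition above its plate's threshold, mean inhibition of all tested compounds on the plate plus 3 SD, cut at about 37% in these data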;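 note: 0% = orexin A challenge wells and 100% = SB-334867-A antagonist wells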
GalR3 antag: GalR3 antagonists in HEK293 cells, primary screen, cell-based, fluorescence readout; Galanin receptor type 3 (Homo sapiens), O60755; HEK293 GalR3-CNG cAMP membrane potential fluorescence; galR3 body fused to GalR1 C-terminus; inhibition, % at 3 µM; 0.44% of 360,000 active; AID 651719, 2012;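 active = inhibition above the screen-wide average plus 3 SD, cut at about 13% in these data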;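 note: forskolin and galanin both at EC90 stimulate the cells; cAMP rise reported by CNG channel membrane potential dye signal; 0% = forskolin plus galanin with DMSO and 100% = forskolin alone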
Target sequence (O60755 1-299 limits assumed): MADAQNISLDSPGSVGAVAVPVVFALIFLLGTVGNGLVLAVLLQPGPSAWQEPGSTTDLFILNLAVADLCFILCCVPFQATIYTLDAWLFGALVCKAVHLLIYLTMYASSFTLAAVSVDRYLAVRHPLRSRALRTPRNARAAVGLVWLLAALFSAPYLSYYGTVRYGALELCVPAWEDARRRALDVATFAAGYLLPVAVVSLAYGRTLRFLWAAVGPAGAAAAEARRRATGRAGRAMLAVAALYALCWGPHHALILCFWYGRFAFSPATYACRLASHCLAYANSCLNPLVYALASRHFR
OX1R antag-2: antagonists of human orexin 1 receptor (OX1R). 1.8% of 330,000 active. inhibition, % at 6.6 µM. Orexin/Hypocretin receptor type 1 (Homo sapiens), O43613. OX1R-expressing cells, FRET antagonist read-out; in the data active = inhibition mostly above about 38%, no sharp cut-off; inactive = mostly below about 40%;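 note: 0% = agonist challenge alone and 100% = reference antagonist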
GPR7 antag cf: GPR7 receptor antagonists, confirmation, cell-based, fluorescence, single concentration. 52% of 2,400 active. inhibition, % at 4.4 µM. shares compounds with GPR7 antag. GPR7-expressing cells, calcium fluorescence antagonist mode. AID 1952, 2009; in the data active = inhibition above about 24%;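 note: stimulated with the GPR7 agonist NPW; 0% = agonist plus vehicle and 100% = vehicle alone without agonist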
MCHR1 antagonist: MCHR1 antagonists in cells, counter-screen for GPR7 antagonist project, cell-based, fluorescence, human; shares compounds with GPR7 antag; MCHR1-expressing cells, fluorescence antagonist assay; inhibition, % at 4.4 µM; 62% of 2,400 active; in the data active = inhibition above about 22%;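 note: 0% = vehicle with agonist and 100% = vehicle without agonist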
Active calls of the source: *; x = not tested or not shown. Sampled rows, rich in hits. Any-hit rate of the full collection: about 3.1%.

SMILES | CHO parental Ca | GPR7 antag | OX1R antag-1 | GalR3 antag | OX1R antag-2 | GPR7 antag cf | MCHR1 antagonist
Cc1ccccc1NS(=O)(=O)c1cc(C(=O)N2CCCC2)ccc1C | 2 | -8 | -15 | 0 | 3 | x | x
CCOC(=O)c1[nH]c2ccc(OC)cc2c1NS(=O)(=O)c1ccc(OC)cc1OC | -8 | 22* | -8 | -6 | 11 | 32* | 21
COc1cc(OC)cc(-c2oc(=O)c3cc(OC)c(OC)cc3c2/C=C/c2ccc(F)cc2)c1 | -27 | x | -43 | -6 | 6 | x | x
COc1ccc(CCNC(=O)N2c3ccccc3Sc3ccccc32)cc1 | 36* | 42* | 30 | -3 | 45 | 45* | 77*
CCCOc1cccc(NC(=O)OC2CCN(C)CC2)c1 | -6 | -6 | -33 | -11 | 6 | x | x
COc1ccc(C(CNC(=O)COc2ccc(Cl)c(C)c2)N2CCCCC2)cc1 (centres undefined) | -30 | 28* | -11 | -5 | 8 | 30* | 19
COc1ccc(OC)c(C(c2nnnn2C2CCCC2)N2CCN(c3ccccc3)CC2)c1 (centres undefined) | -18 | 31* | -13 | -4 | 17 | 24* | 41*
CCn1c(SCC(=O)c2ccc(Cl)cc2)nnc1-c1cccs1 | -3 | 10 | -4 | -8 | 30 | x | x
COc1ccccc1CNC(=O)c1n[nH]c2ccccc12 | -16 | 30* | -33 | 2 | 5 | 23 | 20
O=C(NN=C1c2ccccc2-c2ccccc21)c1ccccc1 | -24 | x | -24 | -8 | 34 | x | x
Cc1ccc(NC(=O)C2CCCN(S(=O)(=O)c3c(C)noc3C)C2)c(Br)c1 (centres undefined) | -17 | -8 | -9 | 4 | 18 | x | x
COC(=O)[C@@]12C[C@@H](CC(=O)N3CCC(c4ccccc4)CC3)C(=O)N(Cc3cccc4ccccc34)C1=CCC(C)(C)C2 | x | x | x | -8 | x | x | x
CCc1nc(SCC(=O)Nc2nc3c(s2)CCCC3)c2ccccc2n1 | -25 | 0 | -34 | 0 | 16 | x | x
O=C(NCCCC1CCCC1)C1CCC(=O)N(Cc2ccc(Cl)cc2)C1 (centres undefined) | -29 | 28* | -40 | -4 | 13 | 4 | -6
Cc1ccc(S(=O)(=O)NCc2ccc(/C=C(/C#N)C(=O)NCc3ccccc3)o2)cc1 | -31 | 24* | -13 | -2 | 12 | 50* | 58*
CCOC(=O)Cn1c(=N)n(Cc2ccccc2F)c2ccccc21 | 10 | -1 | -9 | -5 | 23 | x | x
O=C(Nc1ccc(Cl)cc1)Nc1ccccc1Sc1ncc([N+](=O)[O-])s1 | 1 | -3 | -11 | 2 | 11 | x | x
COc1ccc(C(CNC(=O)Cc2cccs2)N(C)C)cc1 (centres undefined) | -11 | -6 | -28 | -2 | -2 | x | x
COCc1[nH]nc2c1C(c1ccc3c(c1)OCO3)N(c1ccc(OC)cc1)C2=O (centres undefined) | x | x | x | -3 | x | x | x
O=C(CNS(=O)(=O)c1ccc([N+](=O)[O-])cc1)N/N=C\c1ccc(O)cc1 | 6 | 41* | 7 | -12 | 7 | 46* | 34*
CCOc1ccc2nc(SCC(=O)NCc3ccc(S(N)(=O)=O)cc3)[nH]c2c1 | -5 | -10 | -17 | -5 | 12 | x | x
Cc1n[nH]c(C)c1N1C(=O)c2cccc3c(N4CCCCCC4)ccc(c23)C1=O | 76* | 52* | 90* | -4 | 14 | 41* | 56*
Cc1nnc(NC(=O)CN2C(=O)NC3(CCCC3)C2=O)s1 | 0 | x | -5 | 8 | 12 | x | x
CCC1(c2ccc(F)cc2)NC(=O)N(CC(=O)Nc2cc(C)on2)C1=O (centres undefined) | 2 | x | 1 | -6 | -2 | x | x
Cc1cc(Cl)ccc1OC(C)C(=O)Nc1ccc(S(=O)(=O)N2CCOCC2)cc1 (centres undefined) | 14 | 35* | 12 | -2 | -7 | 24 | 26*
SMILES | CHO parental Ca | GPR7 antag | OX1R antag-1 | GalR3 antag | OX1R antag-2 | GPR7 antag cf | MCHR1 antagonist
O=C(NC1CCCc2ccccc21)c1cccc(S(=O)(=O)N2CCN(c3ccccc3)CC2)c1 (centres undefined) | -1 | 45* | 17 | -4 | 4 | 62* | 43*
COc1ccc(C(=O)NCC(C)C)c(OC)c1 | -14 | 2 | -31 | 0 | 11 | x | x
CCCCC(Nc1ncnc2ccccc12)C(=O)O (centres undefined) | -7 | 23* | -4 | 1 | 7 | -6 | -9
CCCCN(C)C(=O)c1nc2ccccn2c1CN1CCN(C/C=C/c2ccccc2)CC1 | -10 | 26* | -17 | -8 | 16 | 29* | 21
Clc1ccc(OCCOCCNCc2ccccc2)cc1Cl | 3 | 90* | -16 | 1 | -3 | 19 | 27*
CC(NC(=O)c1ccc(C#N)cc1)C1CC2CCC1C2 (centres undefined) | -12 | 23* | -19 | -6 | 9 | -4 | 13
Cc1ccccc1Nc1nc(N)nc(CCl)n1 | -11 | -6 | -2 | 2 | -1 | x | x
Cc1cccn2c(CN(C)CCC3CCCCO3)c(C(=O)N3CCCCC3)nc12 (centres undefined) | -11 | 38* | -14 | -5 | 4 | -5 | 18
CCOC(=O)c1sc(N2C(=O)C(O)=C(C(=O)c3ccc(C)o3)C2c2cccc([N+](=O)[O-])c2)nc1C (centres undefined) | -19 | -8 | -39 | 3 | 27 | x | x
O=C(N/N=C/c1ccccc1)c1cc(-c2ccc3c(c2)OCO3)n[nH]1 | -9 | 23* | -31 | -3 | 13 | -1 | 36*
COC(=O)C1=C(C)NC2=C(C(=O)CC(C)(C)C2)C1c1cn(Cc2ccc(Br)cc2)nc1-c1ccccc1 (centres undefined) | -4 | 21 | 13 | x | 37 | x | x
C/C(CC(=O)Nc1cccnc1)=N\NC(=O)C(=O)Nc1cccc(C)c1 | -17 | -10 | -23 | -2 | 15 | x | x
O=C(Nc1ccc(OC(F)F)cc1)Nc1cccc(C(F)(F)F)c1 | 60* | 39* | 50* | -6 | 45* | 54* | 68*
O=C1OC(c2ccccc2)c2ccc3ccccc3c21 (centres undefined) | -11 | 9 | -20 | -12 | 10 | x | x
CC(C(=O)Nc1nccs1)c1ccc([N+](=O)[O-])cc1 (centres undefined) | 1 | 37* | -8 | 0 | 20 | 18 | 10
CNC(=O)COC(=O)/C=C/c1cn(-c2ccccc2)nc1-c1ccc2c(c1)OCCO2 | 3 | -6 | -9 | 9 | 19 | x | x
COc1cc(OC)cc(C(=O)NCc2ccc3c(c2)cc(C)n3C)c1 | -15 | 2 | -14 | 4 | 8 | x | x
